We go through nine compounds from ChEMBL document CHEMBL3399931, “Reversible and irreversible small molecule inhibitors of monoamine oxidase B (MAO-B) investigated by biophysical techniques” (Bioorg Med Chem, 2015).

Data set [1] deals with T1, Amine oxidase [flavin-containing] B (Homo sapiens, UniProt P27338).
T1 sequence (P27338 whole entry): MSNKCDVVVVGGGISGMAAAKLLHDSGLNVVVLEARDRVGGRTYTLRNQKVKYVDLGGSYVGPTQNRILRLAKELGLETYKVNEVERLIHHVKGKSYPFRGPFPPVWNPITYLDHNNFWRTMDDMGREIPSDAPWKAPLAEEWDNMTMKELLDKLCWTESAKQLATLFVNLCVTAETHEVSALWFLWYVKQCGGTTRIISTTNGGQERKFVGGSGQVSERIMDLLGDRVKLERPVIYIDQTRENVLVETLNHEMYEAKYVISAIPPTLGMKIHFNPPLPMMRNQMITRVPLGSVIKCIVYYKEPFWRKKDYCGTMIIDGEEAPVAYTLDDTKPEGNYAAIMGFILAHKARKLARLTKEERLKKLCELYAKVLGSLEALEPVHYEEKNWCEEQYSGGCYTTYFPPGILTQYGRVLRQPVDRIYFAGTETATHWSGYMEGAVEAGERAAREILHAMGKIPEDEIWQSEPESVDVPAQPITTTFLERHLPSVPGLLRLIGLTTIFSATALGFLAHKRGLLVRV
In words: Inhibition of human recombinant soluble MAO-B assessed as change in melting temperature at 10 uM after 20 mins by SYPRO orange staining-based fluorescence assay.

For data set [2], the target named is T1, Amine oxidase [flavin-containing] B. The data set is described as follows: Inhibition of human recombinant soluble MAO-B assessed as change in melting temperature at 100 uM after 20 mins by SYPRO orange staining-based fluorescence assay. In a few lines: (§1)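 It was preincubated with serial compound dilutions (0.5–10 µM or 1.7–100 µM) for 20 min at 4 °C in 10% DMSO. 1x SYPRO orange was then added and samples ramped 25–80 °C at 1 °C/s. Boltzmann Tm was taken from the ~50–70 °C region, and ΔTm = Tm(compound) − Tm(DMSO only).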

Data set [3] addresses T2, Amine oxidase [flavin-containing] B (Rattus norvegicus, UniProt P19643).
T2 sequence (P19643 whole entry): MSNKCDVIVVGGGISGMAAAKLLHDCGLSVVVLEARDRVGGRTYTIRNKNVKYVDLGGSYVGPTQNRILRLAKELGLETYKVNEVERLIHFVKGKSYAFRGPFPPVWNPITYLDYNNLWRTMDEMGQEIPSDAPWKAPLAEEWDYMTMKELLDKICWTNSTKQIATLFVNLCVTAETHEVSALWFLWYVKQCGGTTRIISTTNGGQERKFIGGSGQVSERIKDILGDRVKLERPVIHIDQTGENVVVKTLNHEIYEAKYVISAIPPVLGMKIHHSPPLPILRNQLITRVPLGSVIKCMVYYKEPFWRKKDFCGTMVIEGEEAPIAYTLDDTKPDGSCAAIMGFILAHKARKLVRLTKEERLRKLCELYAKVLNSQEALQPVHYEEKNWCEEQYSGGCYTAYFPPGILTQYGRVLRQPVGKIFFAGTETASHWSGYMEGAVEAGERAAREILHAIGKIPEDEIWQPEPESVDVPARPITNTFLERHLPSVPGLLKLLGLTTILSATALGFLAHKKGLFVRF
The data set is described as follows: Reversible inhibition of MAO-B in rat whole brain homogenate assessed as recovered activity at 100 times IC50 incubated for 60 mins followed by 3 washes by Amplex Red assay. Conditions: 1 h; call rule not given here. Also on record: scale not given: the % may be the effect or the level left. The format is tissue-based.

For data set [4], the target named is T2, Amine oxidase [flavin-containing] B. The data set is described as follows: Reversible inhibition of MAO-B in rat whole brain homogenate assessed as recovered activity at 100 times IC50 incubated for 60 mins followed by 6 washes by Amplex Red assay. Further details: scale not given: the % may be the effect or the level left. The note with it: 1 h. The class given is tissue-based.

Data set [5] addresses T1, Amine oxidase [flavin-containing] B. In words: Inhibition of human recombinant soluble MAO-B expressed in Pichia pastoris incubated for 30 mins prior to substrate addition measured after 60 mins by MAO-Glo assay.
Data set [6] has the same target. The data set is described as follows: Inhibition of human recombinant soluble MAO-B assessed as thermal shift after 20 mins by SYPRO orange staining-based fluorescence assay. In a few lines: as §1
The target is the same in data set [7]. In words: Inhibition of human recombinant microsomal MAO-B expressed in Pichia pastoris incubated for 30 mins prior to substrate addition measured after 60 mins by MAO-Glo assay.
For data set [8], the target named is T3, Amine oxidase [flavin-containing] A (Rattus norvegicus, UniProt P21396).
T3 sequence (P21396 whole entry): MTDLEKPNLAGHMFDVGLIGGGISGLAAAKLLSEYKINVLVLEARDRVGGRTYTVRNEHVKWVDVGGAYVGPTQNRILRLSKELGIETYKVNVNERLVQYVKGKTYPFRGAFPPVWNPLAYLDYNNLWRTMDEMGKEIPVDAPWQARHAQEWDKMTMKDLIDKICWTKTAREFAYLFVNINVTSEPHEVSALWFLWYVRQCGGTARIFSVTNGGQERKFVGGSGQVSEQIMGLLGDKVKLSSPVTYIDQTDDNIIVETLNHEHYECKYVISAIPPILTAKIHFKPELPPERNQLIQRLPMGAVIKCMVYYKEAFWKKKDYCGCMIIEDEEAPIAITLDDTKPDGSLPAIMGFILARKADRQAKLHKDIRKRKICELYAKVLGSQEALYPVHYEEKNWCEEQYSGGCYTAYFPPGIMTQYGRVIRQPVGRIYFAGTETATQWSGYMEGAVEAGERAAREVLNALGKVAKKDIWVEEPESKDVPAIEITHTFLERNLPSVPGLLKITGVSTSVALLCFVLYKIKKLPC
The data set is described as follows: Inhibition of MAO-A in rat whole brain homogenate. The class given is tissue-based. In a few lines: (§2)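 Insoluble fraction of rat brain lysate was assayed with the non-selective MAO-Glo substrate. Dose–response curves were run against a matrix of fixed concentrations of an MAO-A-selective inhibitor (0.06–200 nM) and an MAO-B-selective inhibitor (0.05–50,000 nM), so that each isoform's contribution could be separated.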

Data set [9] deals with T2, Amine oxidase [flavin-containing] B. In words: Inhibition of MAO-B in rat whole brain homogenate. The format is tissue-based. The method, boiled down:
as §2

pEC50, pKi: −log10 of the molar value. Bounds are passed on as bounds.

Turning to `C#CCN(C)Cc1ccccc1` [PARGYLINE], in data set [1], the deltaTm came out at 12.3 °C.

For the compound `CCc1ccc(CCOc2ccc(CC3SC(=O)NC3=O)cc2)nc1` (stereo unspecified) [PIOGLITAZONE], the deltaTm in [2] was 2.5 °C.

In the case of `C[C@H](NCc1ccc(OCc2cccc(F)c2)cc1)C(N)=O` [SAFINAMIDE], the Activity came out at 31% in [3] and 100% in [4].

`C#CCN[C@@H]1CCc2ccccc21` [RASAGILINE]: the deltaTm in data set [1] was determined as 14.6 °C.

For `Cn1c(=O)c2c(nc(/C=C/c3cccc(Cl)c3)n2C)n(C)c1=O`, in data set [2], the Activity entry is recorded as “Not Active”.

`N[C@@H]1C[C@H]1c1ccccc1.N[C@H]1C[C@@H]1c1ccccc1` (relative stereo) [TRANYLCYPROMINE]: the Activity result in data set [2] was “Not Active”.

One may read the pKi as the negative decadic logarithm of the Ki, by convention in mol/L. Usually pEC50 stands for the negative decadic logarithm of the EC50, by convention in mol/L. As to `NCCNC(=O)c1ccc(Cl)cc1`, the pKi in data set [5] is 7.49; in data set [7] it was 6.00. The pEC50 in data set [6] is 4.54. Further, the deltaTm in data set [2] turned out to be 4.5 °C.

As for `NCCNC(=O)c1ccc(Cl)cn1` [LAZABEMIDE], the results for the Activity in data set [3] and in data set [4] were 74% and 100%, respectively. For the same compound, the deltaTm in data set [2] is 7 °C.

Consider `C#CCN(C)[C@H](C)Cc1ccccc1` [SELEGILINE], for which the INH in [8] is reported as 781 nM; in data set [9], less than 200 nM.
